Measured values reported in ChEMBL document CHEMBL1121608, “Modification of the 5' position of purine nucleosides. 2. Synthesis and some cardiovascular properties of adenosine-5'-(N-substituted)carboxamides” (J Med Chem, 1980).

Columns and labels:
Canis familiaris [1] = assay: Total time in minutes elapsed from the initiation of the change until return to the pretest value of blood pressure in coronary sinus of anesthetized dog at intravenous dosage of 9 mg/kg; format: functional, Canis lupus familiaris
Canis familiaris [2] = assay: Total time in minutes elapsed from the initiation of the change until return to the pretest value of heart rate in coronary sinus of anesthetized dog at intravenous dosage of 9 mg/kg; format: functional, Canis lupus familiaris
Canis familiaris [3] = assay: Total time in minutes elapsed from the initiation of the change until return to the pretest value of oxygen partial pressure in coronary sinus of anesthetized dog at intravenous dosage of 9 mg/kg; format: functional, Canis lupus familiaris
In short: (§1)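 Open-chest anesthetized dogs given compound by intravenous injection. Coronary sinus PO2 was monitored, and duration was the total time in minutes from the onset of the change until return to the pretest value.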

Canis familiaris [4] = assay: tested for the percent increase in aortic blood pressure (BP) in open chest anesthetized dog at intravenous dosage of 9.00 mg/kg; format: functional, Canis lupus familiaris, Artery
In short: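 Open-chest anesthetized dogs received intravenous doses. Aortic blood pressure was recorded as the change from control.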

Canis familiaris [5] = assay: tested for percent increase in coronary sinus partial pressure of oxygen (PO2) in open chest anesthetized dog at intravenous dosage of 9.00 mg/kg; format: functional, Canis lupus familiaris
[6] = Lethal dose in mice after intraperitoneal administration; format: toxicity, organism-based; details: mouse, in vivo, ip
In short: (§2)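 Male and female mice, three per dose group, were given the compound by the stated route in increments of 0.5 log doses. The LD50 was estimated as an approximate value.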

[7] = Lethal dose in mice after peroral administration; format: toxicity, organism-based; details: mouse, in vivo, po; in short: as §2
Canis familiaris [8] = assay: Total time in minutes elapsed from the initiation of the change until return to the pretest value of blood pressure in coronary sinus of anesthetized dog at intravenous dosage of 0.1 mg/kg; format: functional, Canis lupus familiaris
Canis familiaris [9] = assay: Total time in minutes elapsed from the initiation of the change until return to the pretest value of blood pressure in coronary sinus of anesthetized dog at intravenous dosage of 1 mg/kg; format: functional, Canis lupus familiaris
Canis familiaris [10] = assay: Total time in minutes elapsed from the initiation of the change until return to the pretest value of heart rate in coronary sinus of anesthetized dog at intravenous dosage of 0.1 mg/kg; format: functional, Canis lupus familiaris
Canis familiaris [11] = assay: Total time in minutes elapsed from the initiation of the change until return to the pretest value of heart rate in coronary sinus of anesthetized dog at intravenous dosage of 1 mg/kg; format: functional, Canis lupus familiaris
Canis familiaris [12] = assay: Total time in minutes elapsed from the initiation of the change until return to the pretest value of oxygen partial pressure in coronary sinus of anesthetized dog at intravenous dosage of 0.1 mg/kg; format: functional, Canis lupus familiaris
Canis familiaris [13] = assay: Total time in minutes elapsed from the initiation of the change until return to the pretest value of oxygen partial pressure in coronary sinus of anesthetized dog at intravenous dosage of 1 mg/kg; format: functional, Canis lupus familiaris; in short: as §1
Canis familiaris [14] = assay: Tested for percent increase in coronary sinus partial pressure of oxygen (PO2) in open chest anesthetized dog at intravenous dosage of 0.10 mg/kg; format: functional, Canis lupus familiaris; details: dose 0.1 mg/kg
Canis familiaris [15] = assay: Tested for the percent increase in aortic blood pressure (BP) in open chest anesthetized dog at intravenous dosage of 0.10 mg/kg; format: functional, Canis lupus familiaris, Artery; details: dose 0.1 mg/kg
In short: (§3)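 Open-chest anesthetized dogs, compound given iv at the stated dose. Aortic blood pressure is reported as the change from the control (pre-dose) value. Other set-up follows the group's earlier cardiovascular protocol.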

Canis familiaris [16] = assay: Tested for the percent increase in aortic blood pressure (BP) in open chest anesthetized dog at intravenous dosage of 1.00 mg/kg; format: functional, Canis lupus familiaris, Artery; in short: as §3
Canis familiaris [17] = assay: tested for the percent increase in heart rate (HR) in open chest anesthetized dog at intravenous dosage of 0.10 mg/kg; format: functional, Canis lupus familiaris; details: dose 0.1 mg/kg
Canis familiaris [18] = assay: Tested for the percent increase in coronary sinus partial pressure of oxygen (PO2) in open chest anesthetized dog at intravenous dosage of 1.00 mg/kg; format: functional, Canis lupus familiaris
Canis familiaris [19] = assay: Total time in minutes elapsed from the initiation of the change until return to the pretest value of blood pressure in coronary sinus of anesthetized dog at intravenous dosage of 0.01 mg/kg; format: functional, Canis lupus familiaris
Canis familiaris [20] = assay: Total time in minutes elapsed from the initiation of the change until return to the pretest value of heart rate in coronary sinus of anesthetized dog at intravenous dosage of 0.001 mg/kg; format: functional, Canis lupus familiaris
Canis familiaris [21] = assay: Total time in minutes elapsed from the initiation of the change until return to the pretest value of oxygen partial pressure in coronary sinus of anesthetized dog at intravenous dosage of 0.01 mg/kg; format: functional, Canis lupus familiaris
Canis familiaris [22] = assay: Tested for percent increase in coronary sinus partial pressure of oxygen (PO2) in open chest anesthetized dog at intravenous dosage of 0.01 mg/kg; format: functional, Canis lupus familiaris
Canis familiaris [23] = assay: Tested for the percent increase in aortic blood pressure (BP) in open chest anesthetized dog at intravenous dosage of 0.01 mg/kg; format: functional, Canis lupus familiaris, Artery; in short: as §3
Canis familiaris [24] = assay: Total time in minutes elapsed from the initiation of the change until return to the pretest value of blood pressure in coronary sinus of anesthetized dog at intravenous dosage of 10 mg/kg; format: functional, Canis lupus familiaris
Canis familiaris [25] = assay: Total time in minutes elapsed from the initiation of the change until return to the pretest value of heart rate in coronary sinus of anesthetized dog at intravenous dosage of 10 mg/kg; format: functional, Canis lupus familiaris
Canis familiaris [26] = assay: Total time in minutes elapsed from the initiation of the change until return to the pretest value of oxygen partial pressure in coronary sinus of anesthetized dog at intravenous dosage of 10 mg/kg; format: functional, Canis lupus familiaris; in short: as §1
Canis familiaris [27] = assay: Tested for percent increase in coronary sinus partial pressure of oxygen (PO2) in open chest anesthetized dog at intravenous dosage of 1.00 mg/kg; format: functional, Canis lupus familiaris
Canis familiaris [28] = assay: Tested for the percent increase in aortic blood pressure (BP) in open chest anesthetized dog at intravenous dosage of 10.00 mg/kg; format: functional, Canis lupus familiaris, Artery; in short: as §3
Canis familiaris [29] = assay: Tested for the percent increase in coronary sinus partial pressure of oxygen (PO2) in open chest anesthetized dog at intravenous dosage of 10.00 mg/kg; format: functional, Canis lupus familiaris
Canis familiaris [30] = assay: Total time in minutes elapsed from the initiation of the change until return to the pretest value of blood pressure in coronary sinus of anesthetized dog at intravenous dosage of 5 mg/kg; format: functional, Canis lupus familiaris
Canis familiaris [31] = assay: Total time in minutes elapsed from the initiation of the change until return to the pretest value of heart rate in coronary sinus of anesthetized dog at intravenous dosage of 5 mg/kg; format: functional, Canis lupus familiaris
Canis familiaris [32] = assay: Total time in minutes elapsed from the initiation of the change until return to the pretest value of oxygen partial pressure in coronary sinus of anesthetized dog at intravenous dosage of 5 mg/kg; format: functional, Canis lupus familiaris; in short: as §1
Canis familiaris [33] = assay: Tested for the percent increase in coronary sinus partial pressure of oxygen (PO2) in open chest anesthetized dog at intravenous dosage of 5.00 mg/kg; format: functional, Canis lupus familiaris
Canis familiaris [34] = assay: Total time in minutes elapsed from the initiation of the change until return to the pretest value of blood pressure in coronary sinus of anesthetized dog at intravenous dosage of 0.10 mg/kg; format: functional, Canis lupus familiaris; details: dose 0.1 mg/kg
In short: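 Open-chest anesthetized dogs were given the compound intravenously. Duration is the total minutes from the start of the change until return to the pretest value. Blood pressure was recorded as change from control.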

Canis familiaris [35] = assay: Total time in minutes elapsed from the initiation of the change until return to the pretest value of heart rate in coronary sinus of anesthetized dog at intravenous dosage of 0.01 mg/kg; format: functional, Canis lupus familiaris
Canis familiaris [36] = assay: Total time in minutes elapsed from the initiation of the change until return to the pretest value of oxygen partial pressure in coronary sinus of anesthetized dog at intravenous dosage of 0.10 mg/kg; format: functional, Canis lupus familiaris; details: dose 0.1 mg/kg
Canis familiaris [37] = assay: Tested for the percent increase in coronary sinus partial pressure of oxygen (PO2) in open chest anesthetized dog at intravenous dosage of 0.10 mg/kg; format: functional, Canis lupus familiaris; details: dose 0.1 mg/kg
Canis familiaris [38] = assay: Total time in minutes elapsed from the initiation of the change until return to the pretest value of blood pressure in coronary sinus of anesthetized dog at intravenous dosage of 2 mg/kg; format: functional, Canis lupus familiaris
Canis familiaris [39] = assay: Total time in minutes elapsed from the initiation of the change until return to the pretest value of heart rate in coronary sinus of anesthetized dog at intravenous dosage of 2 mg/kg; format: functional, Canis lupus familiaris
Canis familiaris [40] = assay: Total time in minutes elapsed from the initiation of the change until return to the pretest value of oxygen partial pressure in coronary sinus of anesthetized dog at intravenous dosage of 2 mg/kg; format: functional, Canis lupus familiaris; in short: as §1
Canis familiaris [41] = assay: Tested for the percent increase in aortic blood pressure (BP) in open chest anesthetized dog at intravenous dosage of 2.00 mg/kg; format: functional, Canis lupus familiaris, Artery; in short: as §3
Canis familiaris [42] = assay: Tested for percent increase in coronary sinus partial pressure of oxygen (PO2) in open chest anesthetized dog at intravenous dosage of 2.00 mg/kg; format: functional, Canis lupus familiaris

SMILES: Nc1ncnc2c1ncn2C1O[C@H](C(=O)NCC(O)COc2cccc3ccccc23)[C@@H](O)[C@H]1O (stereo partly drawn)
- Duration (Canis familiaris [1]): 7 min
- Duration (Canis familiaris [2]): 12 min
- Duration (Canis familiaris [3]): 18 min
- BP (Canis familiaris [4]): 8 mmHg
- PO2 (Canis familiaris [5]): 152%
- LD50 [6]: > 300 mg/kg
- LD50 [7]: > 300 mg/kg

SMILES: C#CCNC(=O)[C@H]1OC(n2cnc3c(N)ncnc32)[C@H](O)[C@@H]1O (stereo partly drawn)
- Duration (Canis familiaris [8]): 70 min
- Duration (Canis familiaris [9]): 180 min
- Duration (Canis familiaris [10]): 60 min
- Duration (Canis familiaris [11]): 82 min
- Duration (Canis familiaris [12]): 70 min
- Duration (Canis familiaris [13]): 180 min
- PO2 (Canis familiaris [14]): 50%
- BP (Canis familiaris [15]): 5%
- BP (Canis familiaris [16]): 40%
- HR (Canis familiaris [17]): 13%
- PO2 (Canis familiaris [18]): 133%
- LD50 [6]: 200 mg/kg
- LD50 [7]: > 1000 mg/kg

SMILES: Nc1c2ncn(C3O[C@H](C(=O)NC4CC4)[C@@H](O)[C@H]3O)c2nc[n+]1[O-] (stereo partly drawn)
- Duration (Canis familiaris [19]): 60 min
- Duration (Canis familiaris [20]): 60 min
- Duration (Canis familiaris [21]): 75 min
- PO2 (Canis familiaris [22]): 66%
- BP (Canis familiaris [23]): 15%

SMILES: CCN(CC)CCNC(=O)[C@H]1OC(n2cnc3c(N)ncnc32)[C@H](O)[C@@H]1O (stereo partly drawn)
- Duration (Canis familiaris [9]): 0 min
- Duration (Canis familiaris [24]): 22 min
- Duration (Canis familiaris [11]): 0 min
- Duration (Canis familiaris [25]): 60 min
- Duration (Canis familiaris [13]): 6 min
- Duration (Canis familiaris [26]): 60 min
- PO2 (Canis familiaris [27]): 57%
- BP (Canis familiaris [16]): 0%
- BP (Canis familiaris [28]): 7%
- PO2 (Canis familiaris [29]): 25%
- LD50 [6]: 50 mg/kg
- LD50 [7]: > 1000 mg/kg

SMILES: Nc1ncnc2c1ncn2C1O[C@H](C(=O)NCCc2ccccc2)[C@@H](O)[C@H]1O (stereo partly drawn)
- Duration (Canis familiaris [9]): 1 min
- Duration (Canis familiaris [30]): 60 min
- Duration (Canis familiaris [11]): 18 min
- Duration (Canis familiaris [31]): 6 min
- Duration (Canis familiaris [13]): 25 min
- Duration (Canis familiaris [32]): 60 min
- PO2 (Canis familiaris [27]): 9%
- BP (Canis familiaris [16]): 11%
- PO2 (Canis familiaris [33]): 44%
- LD50 [6]: 500 mg/kg
- LD50 [7]: > 1000 mg/kg

SMILES: Nc1ncnc2c1ncn2C1O[C@H](C(=O)NCCO)[C@@H](O)[C@H]1O (stereo partly drawn)
- Duration (Canis familiaris [19]): 90 min
- Duration (Canis familiaris [34]): 240 min
- Duration (Canis familiaris [35]): 42 min
- Duration (Canis familiaris [10]): 15 min
- Duration (Canis familiaris [21]): 90 min
- Duration (Canis familiaris [36]): 240 min
- PO2 (Canis familiaris [22]): 75%
- PO2 (Canis familiaris [37]): 163%
- LD50 [6]: 2 mg/kg
- LD50 [7]: 5 mg/kg

SMILES: Nc1ncnc2c1ncn2[C@@H]1O[C@H](CO)[C@@H](O)[C@H]1O [ADENOSINE]
- Duration (Canis familiaris [38]): 2 min
- Duration (Canis familiaris [39]): 4 min
- Duration (Canis familiaris [40]): 2 min
- BP (Canis familiaris [41]): 60 mmHg
- PO2 (Canis familiaris [42]): 200%
